Measurements from ChEMBL document CHEMBL1143123, “Novel analogs of D-e-MAPP and B13. Part 2: signature effects on bioactive sphingolipids” (2008).
Activity calls are given as the source filed them. The calls are words filed in the database; no cut-off is given here.

Columns and labels:
[1] = system: MCF7; test: Inhibition of endogenous sphingosine level in human MCF7 cells at 10 uM after 2.5 hrs; assay type: functional, cell-based
How it was run: (§1)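 MCF7 cells grown in RPMI 1640 with 10% FCS at 37 °C in 5% CO2. Seeded near 50% density and treated 24 h later with compound in ethanol (0.1% final); controls got ethanol alone. Cells washed in cold PBS and extracted. Cer species, Sph and S1P measured by HPLC-MS/MS (C8 column, positive-ion MRM) against internal standards and calibration curves. Results given as pmol/nmol phospholipid phosphate, relative to ethanol controls.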

[2] = system: MCF7; test: Increase in endogenous C14-ceramide level in human MCF7 cells after 24 hrs; assay type: functional
How it was run: (§2)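 MCF7 cells grown in RPMI 1640 with 10% FCS at 37 °C, 5% CO2. Seeded at ~50% density (1×10^6 cells), treated 24 h later with compounds in ethanol (0.1% final); controls got ethanol only. Cells washed in cold PBS and lipids extracted. Cer species and Sph quantified by HPLC-MS/MS (MRM, positive ion) against internal standards and calibration curves. Values given as pmol/nmol phospholipid and compared with ethanol controls.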

[3] = system: MCF7; test: Increase in endogenous C16-ceramide level in human MCF7 cells after 24 hrs; assay type: functional; how it was run: as §2
[4] = system: MCF7; test: Increase in endogenous C24:1-ceramide level in human MCF7 cells after 24 hrs; assay type: functional; how it was run: as §1
[5] = system: MCF7; test: Increase in endogenous sphingosine level in human MCF7 cells after 24 hrs; assay type: functional; how it was run: as §1
[6] = system: MCF7; test: Increase in endogenous C24-ceramide level in human MCF7 cells after 24 hrs; assay type: functional; how it was run: as §2
[7] = system: MCF7; test: Increase in endogenous C16-ceramide level in human MCF7 cells at 10 uM upto 0.5 hrs; assay type: functional, cell-based; how it was run: as §2
[8] = system: MCF7; test: Increase in endogenous C24-ceramide level in human MCF7 cells at 10 uM upto 0.5 hrs; assay type: functional, cell-based; how it was run: as §2
[9] = system: MCF7; test: Increase in endogenous C24:1-ceramide level in human MCF7 cells at 10 uM upto 0.5 hrs; assay type: functional, cell-based; how it was run: as §1
[10] = system: MCF7; test: Decrease in endogenous sphingosine level in human MCF7 cells at 10 uM upto 0.5 hrs; assay type: functional, cell-based; how it was run: as §2
[11] = system: MCF7; test: (§3) Increase in endogenous C14-ceramide level in human MCF7 cells at 10 uM upto 24 hrs; assay type: functional; how it was run: as §2
[12] = system: MCF7; test: Increase in endogenous C16-ceramide level in human MCF7 cells upto 24 hrs; assay type: functional; how it was run: as §2
[13] = system: MCF7; test: Increase in endogenous C24-ceramide level in human MCF7 cells upto 24 hrs; assay type: functional; how it was run: as §1
[14] = system: MCF7; test: Increase in endogenous C24:1-ceramide level in human MCF7 cells upto 24 hrs; assay type: functional; how it was run: as §1
[15] = system: MCF7; test: Increase in endogenous sphingosine-1-phosphate level in human MCF7 cells after 5 to 10 hrs; assay type: functional, cell-based; how it was run: as §1
[16] = system: MCF7; test: Increase in endogenous ceramide level in human MCF7 cells at 50 uM after 24 hrs; assay type: functional; how it was run: as §1
[17] = system: MCF7; test: Increase in endogenous sphingosine level in human MCF7 cells upto 10 uM after 24 hrs; assay type: functional, cell-based; how it was run: as §1
[18] = system: MCF7; test: Increase in endogenous C16-ceramide level in human MCF7 cells at 50 uM after 24 hrs; assay type: functional; how it was run: as §2
[19] = system: MCF7; test: Increase in endogenous sphingosine level in human MCF7 cells at 10 uM after 24 hrs; assay type: functional; how it was run: as §1
[20] = system: MCF7; test: Increase in endogenous C24-ceramide level in human MCF7 cells at 10 uM after 1 to 2.5 hrs; assay type: functional, cell-based; how it was run: as §2
[21] = system: MCF7; test: Increase in endogenous C24:1-ceramide level in human MCF7 cells at 10 uM after 1 to 2.5 hrs; assay type: functional, cell-based; how it was run: as §1
[22] = system: MCF7; test: Increase in endogenous sphingosine level in human MCF7 cells at 10 uM after 1 to 2.5 hrs; assay type: functional, cell-based; how it was run: as §1
[23] = system: MCF7; test: Decrease in endogenous sphingosine level in human MCF7 cells upto 10 uM after 48 hrs; assay type: functional; design: scale not given: the % may be the effect or the level left; how it was run: as §2
[24] = system: MCF7; test: Growth inhibition of human MCF7 cells after 48 hrs; assay type: functional, cell-based
[25] = system: MCF7; test: Decrease in endogenous sphingosine level in human MCF7 cells at 50 uM after 24 hrs; design: scale not given: the % may be the effect or the level left
[26] = system: MCF7; test: Decrease in endogenous C24-ceramide level in human MCF7 cells at 10 uM after 24 hrs; assay type: functional; how it was run: as §2
[27] = system: MCF7; test: Decrease in endogenous C24:1-ceramide level in human MCF7 cells at 10 uM after 24 hrs; assay type: functional; how it was run: as §2
[28] = system: MCF7; test: Increase in endogenous C16-ceramide level in human MCF7 cells at 10 uM after 24 hrs; assay type: functional, cell-based; how it was run: as §2
[29] = system: MCF7; test: as §3; assay type: functional, cell-based; how it was run: as §2
[30] = system: MCF7; test: Decrease in endogenous sphingosine level in human MCF7 cells at 10 uM upto 24 hrs; assay type: functional, cell-based; how it was run: as §2
[31] = system: MCF7; test: Inhibition of acid ceramidase in human MCF7 cells assessed as enzyme degradation at 10 uM after 5 hrs; assay type: cell-based
[32] = system: MCF7; test: Increase in endogenous C14-ceramide level in human MCF7 cells at 10 uM after 24 hrs; assay type: functional; how it was run: as §2
[33] = system: MCF7; test: Decrease in endogenous sphingosine level in human MCF7 cells at 1 uM after 24 hrs; assay type: functional; how it was run: as §2
[34] = system: MCF7; test: Induction of endogenous C24:1-ceramide formation in human MCF7 cells after 10 hrs; assay type: functional; how it was run: as §1
[35] = system: MCF7; test: Induction of endogenous C16-ceramide formation in human MCF7 cells after 10 hrs; assay type: functional; how it was run: as §1
[36] = system: MCF7; test: Induction of endogenous C14-ceramide formation in human MCF7 cells after 10 hrs; assay type: functional; how it was run: as §1
[37] = system: MCF7; test: Increase in endogenous ceramide level in human MCF7 cells upto 10 uM after 24 hrs; assay type: functional; how it was run: as §1
[38] = system: MCF7; test: Increase in endogenous ceramide level in human MCF7 cells at 10 uM after 24 hrs; assay type: functional; how it was run: as §1
[39] = system: MCF7; test: Increase in endogenous sphingosine level in human MCF7 cells >5 uM after 24 hrs; assay type: functional, cell-based; how it was run: as §1
[40] = system: MCF7; test: Increase in endogenous C14-ceramide level in human MCF7 cells at 10 uM within 30 mins; assay type: functional; how it was run: as §2
[41] = system: MCF7; test: Increase in endogenous sphingosine level in human MCF7 cells at 10 uM after 5 hrs; assay type: functional; how it was run: as §1

In the case of `CCCCCCCCCCCCCCN[C@H](C)[C@H](O)c1ccccc1`, the Activity [1] is reported as “Active”.

`O=C(CCCCCCCCCCCCCCC[n+]1ccccc1)N[C@H](CO)[C@H](O)c1ccc([N+](=O)[O-])cc1.[Br-]` was tested, and the Activity [2] was 800%, the Activity [3] was 800% and the Activity [4] was 270%. The Activity [5] was 350%, the Activity [6] was 140% and the Activity [7] was “Active”. For the same compound, the Activity [8] was “Active”, the Activity [9] was “Active” and the Activity [10] was “Active”. For the same compound, the Activity [11] was 760%, the Activity [12] was 820% and the Activity [13] was 130%. For the same compound, the Activity [14] was 260% and the Activity [15] was “Active”.

For `CCCCCCCCCCCCNC(=O)N[C@H](C)[C@@H](O)c1ccccc1`, the Activity [16] was 180%, the Activity [17] was “Active” and the Activity [18] was “Active”. The Activity [19] was 140%, the Activity [20] was “Active” and the Activity [21] was “Active”. The Activity [22] was “Active”, the Activity [23] was 25% and the Activity [24] was “Active”. For the same compound, the Activity [25] was 25%.

`CCCCCCCCCCCCCCN[C@H](CO)[C@H](O)c1ccc([N+](=O)[O-])cc1.Cl` was tested, and the Activity [26] was “Active”, the Activity [27] was “Active” and the Activity [28] was “Active”. The Activity [29] was “Active”, the Activity [30] was “Active” and the Activity [31] was “Active”. The Activity [32] was 850% and the Activity [33] was “Active”.

In the case of `C[C@@H](NC(=O)CCCCCCCCCCCCCCC[n+]1ccccc1)[C@@H](O)c1ccccc1.[Br-]`, the Activity [34] is reported as 142%, the Activity [35] is reported as 157% and the Activity [36] is reported as 310%. The Activity [37] was 260%, the Activity [38] was 260% and the Activity [39] was “Active”. The Activity [2] was “Dose-dependent effect”, the Activity [3] was “Dose-dependent effect” and the Activity [4] was “Dose-dependent effect”. For the same compound, the Activity [5] was “Dose-dependent effect”, the Activity [15] was “Active” and the Activity [40] was 190%. For the same compound, the Activity [41] was 300%.
